From PubChem
Tn7 DDE FP: DD(E)-Tn7 binding inhibition, primary FP screen; P02675; FP displacement of FITC-Tn7 peptide from fibrin DD(E); 0% = median of compound wells per plate; inhibition, % at 8.3 µM; 0.13% of 370,000 active;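 active means inhibition above the mean of compounds falling within the control limits plus 3 SD of them, cut at about 14% in these data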;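 further: 0% = plate median of compound wells and 100% = 10 µM Aha-Tn7 peptide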
Target sequence (P02675 whole entry, looked up): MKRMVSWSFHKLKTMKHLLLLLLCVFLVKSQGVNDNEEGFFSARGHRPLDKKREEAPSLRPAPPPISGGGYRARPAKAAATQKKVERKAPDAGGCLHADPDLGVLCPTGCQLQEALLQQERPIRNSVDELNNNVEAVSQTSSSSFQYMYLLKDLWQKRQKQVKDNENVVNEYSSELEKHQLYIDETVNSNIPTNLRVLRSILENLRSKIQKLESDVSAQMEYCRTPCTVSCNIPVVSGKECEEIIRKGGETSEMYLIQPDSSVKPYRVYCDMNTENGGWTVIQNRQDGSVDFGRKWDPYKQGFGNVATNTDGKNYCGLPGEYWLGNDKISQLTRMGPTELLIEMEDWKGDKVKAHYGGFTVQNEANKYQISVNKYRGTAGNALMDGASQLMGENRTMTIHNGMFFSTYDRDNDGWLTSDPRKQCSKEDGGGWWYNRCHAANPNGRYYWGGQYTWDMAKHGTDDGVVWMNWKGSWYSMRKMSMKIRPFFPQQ
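system = human fibrin DD(E) protein | quantity = DD(E) 2 µM final | medium = Tris/NaCl/CaCl2 buffer, pH 7.8 | also added = labelled Tn7 tracer, 0.1 µM | compound dosing = single point at 8.3 µM | timing = compound with protein 10 min, then 3 h after probe, room temperature | signal = FP measurement | benchmarks = Aha-Tn7 high control | repeats = one replicate per compound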
cardiac RTF act: cardiac RTF calcium sensitization. 0.24% of 340,000 active. activation, % at 7.2 µM. IANBD-labeled TnC RTF fluorescence at EC20 calcium; 0% EC20 calcium, 100% full calcium;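 active means activation above the mean over all tested compounds plus 3 SD, cut at about 30% in these data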;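 further: rise in fluorescence read as greater calcium sensitivity of cardiac thin filaments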
RTF Ca sens inh: cardiac RTF calcium desensitization; IANBD-labeled cardiac RTF, Ca2+ fluorescence; inhibition, % at 7.15 µM; AID 493244; 0.12% of 340,000 active; P19429+P45379;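 active means inhibition above the mean inhibition of all tested compounds plus 3 SD, cut at about 17% in these data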;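 further: assay run at fixed EC70 calcium of 1.6 mM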
CRFR2-BP ag: CRF-BP/CRF-R2 complex agonism; HEK293 CRF-R2/CRF-BP, calcium dye fluorescence (FLIPR); percent of saturating CRF peptide response; activation, % at 13.2 µM; 0.46% of 350,000 active; AID 588473;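 active means activation of at least 50%, plus an integration ratio under a set limit after plate pattern correction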;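 further: plate controls were neutral control wells without compound for no effect and CRF at EC100 for full effect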
CRFR2-BP antag: antagonists of CRF-binding protein/CRF-R2 receptor complex; HEK293 CRF-R2/CRF-BP, CRF-induced calcium fluorescence; inhibition, % at 11.8 µM; 0.59% of 350,000 active;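 active means inhibition of the ligand-induced calcium signal above about 50% at the single tested concentration, limit read from the data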
DDE Tn6 FP inh: DD(E)-Tn6 binding inhibition, primary FP screen; P02675; Fibrin DD(E) TRITC-Tn6 fluorescence polarization displacement; inhibition, % at 8.3 µM; 0.21% of 370,000 active; AID 720509;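 active means inhibition above a per-campaign cutoff: mean of compounds within control limits plus 3 SD, cut at about 15% in these data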;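 further: 0% = median of all compound wells on the plate and 100% = blocking peptide control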
The depositor's hits bear a star; nt = no result shown. In the library only some 1.4% were active in any assay of this set; here they are far more common.

SMILES | Tn7 DDE FP | cardiac RTF act | RTF Ca sens inh | CRFR2-BP ag | CRFR2-BP antag | DDE Tn6 FP inh
NC(=O)c1sc2nc3c(c(-c4ccco4)c2c1N)CCC3 | 1.5 | -7.4 | 4.0 | 3.0 | -16.5 | 5.8
COC(=O)Cn1cc(/C=C/c2cc[n+](C)cc2)c2ccccc21 | 0.0 | 86.2* | -116.9 | 51.2* | -61.0 | -1.4
COCCN1C(=O)CSCC1(C)C(=O)NCc1ccccc1 (stereo not given) | 1.5 | nt | nt | nt | nt | 2.5
CCCCCn1nc(C)c(/C=N\NC(=O)c2cc(C)oc2C)c1C | 2.1 | 6.9 | -2.3 | 106.9* | -175.6 | -0.3
Cc1ccc(N=Nc2c(O)[nH]c3ccc(F)cc23)cc1 | -0.4 | 74.6* | -87.7 | 17.4 | -20.6 | 7.0
CC(C)Cc1ccc(C(C)C(=O)Nc2ccccc2O)cc1 (stereo not given) | -3.0 | 2.9 | -6.7 | 77.4* | -29.3 | 0.1
CC(=O)c1cc(-c2cc(C(=O)O)cc([N+](=O)[O-])c2)c(=O)n2c1CCC2 | -0.6 | nt | nt | nt | nt | 3.5
COc1ccc(C(=O)/C=C(\Nc2ccc(Br)c(C)c2)c2ccc(OC)cc2OC)c(OC)c1 | 0.5 | nt | nt | nt | nt | 1.6
CC#CCCCC(=O)Nc1ccc(C(=O)O)cc1 | -3.3 | 1.8 | -9.7 | 4.3 | -30.5 | 1.5
COc1cccc(CN(C)C(=O)C2CCCN(C(=O)c3ccc(Cl)cc3)C2)c1 (stereo not given) | -4.5 | nt | nt | -1.3 | 4.1 | -11.3
O=C1CCC[C@H]2C[C@H](NCc3cccc(I)c3)CC[C@]23CCCN13 | 2.9 | nt | nt | nt | nt | -2.1
CN1C(=O)NC(c2ccccc2)C2=C1CN(CCc1ccccc1)C2=O (stereo not given) | 0.0 | 0.6 | -1.2 | 0.2 | 124.8* | 0.1
CCOC(=O)C1(Cc2ccccc2)CCN(Cc2cn(CC(=O)OC)c3ccccc23)CC1 | 7.4 | 7.9 | -6.2 | -0.3 | -7.1 | -1.0
O=C(Nc1ccc(Cl)cc1Cl)O[C@@H]1CC[C@@]23CCCN2C(=O)CCC[C@H]3C1 | 2.5 | nt | nt | nt | nt | -1.5
Nc1ccc(N=Nc2ccccc2)cc1[N+](=O)[O-] | 3.0 | -1.1 | 1.1 | 3.1 | 62.7* | -1.1
COC(=O)[C@]12CCCCC=C1N(Cc1ccccc1)C(=O)[C@H](CC(=O)NCCCCc1ccccc1)C2 | -2.0 | nt | nt | nt | nt | 1.5
CC(C)OC(=O)c1sc2nc(-c3ccccc3)ccc2c1N | -4.1 | -2.9 | 1.8 | 0.0 | -48.1 | -5.4
CC(=O)Nc1cccc(NC(=O)Cc2cccs2)c1 | 6.3 | -7.2 | 1.6 | 1.9 | 1.3 | 2.1
O=C1c2ccccc2CCC12N=NCC2c1ccc(Br)cc1 (stereo not given) | -1.6 | -1.9 | -3.9 | 2.4 | -10.2 | 1.2
Clc1ccc(-c2nnc(Sc3nc4ccccc4o3)c3ccccc23)cc1 | 4.9 | -3.9 | -3.7 | -0.3 | 14.4 | 6.5
CCOC(=O)NC(=O)/C(C#N)=C\Nc1ccc(Cl)cc1Cl | -3.2 | 1.9 | 12.8 | -0.8 | 10.9 | -2.4
CC(C)CN1C(=O)[C@]2(CC(=O)N(C)C2c2ccccc2)c2cc(-n3cc(-c4ccccc4)nn3)ccc21 (stereo not given in full) | -0.8 | nt | nt | nt | nt | -7.2
CC(OC(=O)c1ccc(-c2ccc(O)cc2)cc1)C(=O)NC1CCCCC1C (stereo not given) | 9.2 | 2.7 | 11.5 | -0.5 | 59.9* | -3.4
CC(OC(=O)c1ccc2c(c1)OCO2)C(=O)NC1CCCCC1C (stereo not given) | 0.1 | -3.7 | -21.6 | -1.1 | 4.4 | -3.8
Cc1cccc(C)c1NC(=S)Nc1ccc(F)cc1 | -4.1 | 1.2 | -5.7 | 0.7 | 60.0* | -2.1
SMILES | Tn7 DDE FP | cardiac RTF act | RTF Ca sens inh | CRFR2-BP ag | CRFR2-BP antag | DDE Tn6 FP inh
COc1ccc(C2CC(c3ccccc3)Nc3nc(N)nn32)cc1 (stereo not given) | 2.9 | 5.1 | -6.8 | -1.6 | -16.8 | -2.7
COC(=O)[C@]12C[C@H](CC(=O)N3CCC(c4ccccc4)CC3)C(=O)N(CCC3=CCCCC3)C1=C[C@H](C(C)(C)C)O[C@@H]2C | -13.7 | nt | nt | nt | nt | -1.6
Cc1ccc(S(=O)(=O)c2cc3c(=O)n4ccccc4nc3n(Cc3ccco3)c2=N)cc1C | -1.4 | nt | nt | 78.6* | 7.1 | -9.2
CCN(CC)c1ccc2cc(C#N)c(=O)oc2c1 | 2.8 | nt | nt | 102.1* | -72.9 | 5.7
CCCN1CCc2c(sc(NC(=S)NC(=O)c3ccccc3)c2C#N)C1 | -10.0 | 31.3* | -60.4 | 148.0* | -177.6 | -3.5
Cc1ccccc1C1CC(=O)Oc2cc(O)ccc21 (stereo not given) | nt | 38.9* | -62.9 | 21.5 | -8.8 | nt
Cc1c2cnn(CC(=O)NC3CCCC3)c(=O)c2c(C)n1Cc1ccccc1 | -1.8 | -0.1 | 4.0 | -1.1 | 110.9* | 0.9
N#C/C(=N\Nc1ccc([N+](=O)[O-])cc1)C(N)=S | -5.3 | -12.3 | 9.1 | 12.3 | 57.4* | -3.4
CC(=O)Nc1ccc(OCC(O)CN2C(C)(C)CC(O)CC2(C)C)cc1 (stereo not given) | -0.7 | 5.1 | -3.8 | -1.6 | 52.6* | 5.2
CCn1c(=N)c(S(=O)(=O)c2ccccc2)cc2c(=O)n3ccccc3nc21 | -4.3 | 4.3 | 0.9 | 12.1 | 3.6 | -2.8
CC1=C(C#N)C(=O)NC(C)(C)C1 | -0.2 | 6.2 | -24.4 | 16.8 | 53.9* | 1.7
Cc1ccc(CN2CC(C(=O)NCCCSc3ccccc3)CC2=O)cc1 (stereo not given) | 2.8 | 0.4 | -5.6 | 0.6 | 56.0* | 4.8
CC1(C)Cc2c(sc(/N=C/N3CCCC3)c2C#N)C(C)(C)N1 | -2.4 | 0.6 | -17.2 | 9.8 | 61.9* | 1.8
CC(C)(C)C(=O)NC(=S)NNC(=O)C(c1ccccc1)c1ccccc1 | nt | 12.7 | 8.0 | 191.6* | -116.9 | nt
COc1ccc(/C=N/N(C)C2=NS(=O)(=O)c3ccccc32)cc1 | -1.4 | 4.2 | -4.6 | 6.0 | -24.9 | -1.1
CC(NC(=O)CC(c1ccccc1)c1cc(Cl)ccc1O)c1ccccc1 (stereo not given) | 10.6 | -0.9 | -1.5 | -2.1 | 52.5* | -3.6
C[n+]1cc(C(=O)N2CCCCC2)ccc1/C=C/c1c[nH]c2ccccc12 | -46.2 | 143.4* | -147.4 | 79.0* | -77.4 | 1.6
CC1(c2ccc(OC(F)F)cc2)NC(=O)N(CC(=O)Nc2ccc3c(c2)OCO3)C1=O (stereo not given) | 3.9 | 2.1 | 1.4 | 121.9* | -56.5 | -3.7
COc1ccc(CNc2cc([N+](=O)[O-])ccc2OC)cc1 | -5.8 | 0.7 | 6.8 | -1.6 | 88.6* | 4.4
c1ccc2sc(NCC3CCCO3)nc2c1 (stereo not given) | 1.6 | 2.4 | -1.9 | 0.8 | 5.4 | -6.1
CCN(CC)C(=O)[C@H]1C[C@H](CC(=O)NC/C=C(\C)CCC=C(C)C)C(=O)N2CCc3c([nH]c4cc(CCC(=O)N(C)C)ccc34)[C@]12C | nt | -7.8 | -2.3 | 0.1 | 67.0* | nt
